Measured values published in ChEMBL document CHEMBL5724801, “EUbOPEN Chemogenomics Library - Multiplex” (2024).
Several values for one entry are separate records, joined by “and”; a condition that tells them apart may be missing. Identical values can stand only once.

System: HEK-293T
Experiment: Multiplex assay against HEK293T
Format: toxicity, cell-based
Settings: human
Method in brief: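 Phenotypes for tubulin, mitochondrial mass and membrane permeability are expressed as per cents of healthy-nucleus cells. Cells were stained live at seeding with Hoechst33342, BioTracker Green Microtubule Cytoskeleton Dye, MitoTracker Red and Annexin V Alexa Fluor 680, then imaged after compound addition on a CQ1 microscope at 37°C and 5% CO2. Machine-learning gating in CellPathfinder separated Hoechst high-intensity objects from normal cells, divided normal cells by nuclear state (healthy, pyknosed, fragmented) and divided pyknosed cells into mitotic or apoptotic.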

[1] = 12 h, 1 µM, compound concentration 1 uM
[2] = 12 h, 10 µM, compound concentration 10 uM
[3] = 24 h, 1 µM, compound concentration 1 uM
[4] = 24 h, 10 µM, compound concentration 10 uM
[5] = 48 h, 1 µM, compound concentration 1 uM
[6] = 48 h, 10 µM, compound concentration 10 uM

Question: For Cc1onc(-c2ccccc2Cl)c1C(=O)N(C)c1ccc(Cl)cc1, which “Population Apoptotic (%)” value [1] is on record?
Answer: 35% and 37%

Question: And the “Population Fragmented Nuclei (%)” value [1]?
Answer: 8% and 3%

Question: And the “Population Healthy Nuclei (%)” value [1]?
Answer: 79% and 84%

Question: And the “Population Hoechst High Intensity Objects (%)” value [1]?
Answer: 9% and 6%

Question: What about the “Population Membrane Permeable-Phenotype (%)” value [1] of the same compound?
Answer: 0%

Question: And the “Population Mitochondria Different-Phenotype (%)” value [1]?
Answer: 41% and 59%

Question: And the “Population Mitotic Cells (%)” value [1]?
Answer: 64% and 62%

Question: What about the “Population Normal (%)” value [1] of the same compound?
Answer: 90% and 93%

Question: What about the “Population Pyknosed Nuclei (%)” value [1] of the same compound?
Answer: 12%

Question: What about the “Population Tubulin-Different-Phenotype (%)” value [1] of the same compound?
Answer: 25%

Question: And the “Total Cell Count” value [1]?
Answer: 375 and 320

Question: What about the “Population Apoptotic (%)” value [2] of the same compound?
Answer: 38% and 45%

Question: What about the “Population Fragmented Nuclei (%)” value [2] of the same compound?
Answer: 7% and 4%

Question: And the “Population Healthy Nuclei (%)” value [2]?
Answer: 79% and 80%

Question: What about the “Population Hoechst High Intensity Objects (%)” value [2] of the same compound?
Answer: 12% and 6%

Question: And the “Population Membrane Permeable-Phenotype (%)” value [2]?
Answer: 0%

Question: And the “Population Mitochondria Different-Phenotype (%)” value [2]?
Answer: 49% and 65%

Question: What about the “Population Mitotic Cells (%)” value [2] of the same compound?
Answer: 61% and 54%

Question: And the “Population Normal (%)” value [2]?
Answer: 87% and 93%

Question: And the “Population Pyknosed Nuclei (%)” value [2]?
Answer: 13% and 14%

Question: And the “Population Tubulin-Different-Phenotype (%)” value [2]?
Answer: 43% and 35%

Question: And the “Total Cell Count” value [2]?
Answer: 357 and 330

Question: What about the “Population Apoptotic (%)” value [3] of the same compound?
Answer: 23% and 42%

Question: And the “Population Fragmented Nuclei (%)” value [3]?
Answer: 9% and 5%

Question: What about the “Population Healthy Nuclei (%)” value [3] of the same compound?
Answer: 81%

Question: And the “Population Hoechst High Intensity Objects (%)” value [3]?
Answer: 5% and 3%

Question: And the “Population Membrane Permeable-Phenotype (%)” value [3]?
Answer: 1%

Question: And the “Population Mitochondria Different-Phenotype (%)” value [3]?
Answer: 21% and 44%

Question: What about the “Population Mitotic Cells (%)” value [3] of the same compound?
Answer: 76% and 57%

Question: What about the “Population Normal (%)” value [3] of the same compound?
Answer: 94% and 96%

Question: What about the “Population Pyknosed Nuclei (%)” value [3] of the same compound?
Answer: 9% and 12%

Question: And the “Population Tubulin-Different-Phenotype (%)” value [3]?
Answer: 14% and 18%

Question: What about the “Total Cell Count” value [3] of the same compound?
Answer: 523 and 383

Question: And the “Population Apoptotic (%)” value [4]?
Answer: 45% and 29%

Question: What about the “Population Fragmented Nuclei (%)” value [4] of the same compound?
Answer: 8% and 7%

Question: What about the “Population Healthy Nuclei (%)” value [4] of the same compound?
Answer: 79% and 82%

Question: And the “Population Hoechst High Intensity Objects (%)” value [4]?
Answer: 5% and 3%

Question: What about the “Population Membrane Permeable-Phenotype (%)” value [4] of the same compound?
Answer: 1% and 0%

Question: What about the “Population Mitochondria Different-Phenotype (%)” value [4] of the same compound?
Answer: 32% and 47%

Question: What about the “Population Mitotic Cells (%)” value [4] of the same compound?
Answer: 54% and 70%

Question: And the “Population Normal (%)” value [4]?
Answer: 94% and 96%

Question: And the “Population Pyknosed Nuclei (%)” value [4]?
Answer: 12% and 9%

Question: And the “Population Tubulin-Different-Phenotype (%)” value [4]?
Answer: 20%

Question: What about the “Total Cell Count” value [4] of the same compound?
Answer: 478 and 413

Question: What about the “Population Apoptotic (%)” value [5] of the same compound?
Answer: 21% and 31%

Question: What about the “Population Fragmented Nuclei (%)” value [5] of the same compound?
Answer: 14% and 11%

Question: And the “Population Healthy Nuclei (%)” value [5]?
Answer: 79% and 82%

Question: And the “Population Hoechst High Intensity Objects (%)” value [5]?
Answer: 2%

Question: What about the “Population Membrane Permeable-Phenotype (%)” value [5] of the same compound?
Answer: 0% and 1%

Question: What about the “Population Mitochondria Different-Phenotype (%)” value [5] of the same compound?
Answer: 11% and 23%

Question: And the “Population Mitotic Cells (%)” value [5]?
Answer: 78% and 68%

Question: And the “Population Normal (%)” value [5]?
Answer: 97%

Question: And the “Population Pyknosed Nuclei (%)” value [5]?
Answer: 6% and 5%

Question: What about the “Population Tubulin-Different-Phenotype (%)” value [5] of the same compound?
Answer: 9% and 12%

Question: What about the “Total Cell Count” value [5] of the same compound?
Answer: 932 and 620

Question: And the “Population Apoptotic (%)” value [6]?
Answer: 33% and 20%

Question: What about the “Population Fragmented Nuclei (%)” value [6] of the same compound?
Answer: 14% and 12%

Question: What about the “Population Healthy Nuclei (%)” value [6] of the same compound?
Answer: 76% and 81%

Question: What about the “Population Hoechst High Intensity Objects (%)” value [6] of the same compound?
Answer: 3%

Question: What about the “Population Membrane Permeable-Phenotype (%)” value [6] of the same compound?
Answer: 1% and 0%

Question: And the “Population Mitochondria Different-Phenotype (%)” value [6]?
Answer: 16% and 25%

Question: What about the “Population Mitotic Cells (%)” value [6] of the same compound?
Answer: 66% and 79%

Question: What about the “Population Normal (%)” value [6] of the same compound?
Answer: 96%

Question: And the “Population Pyknosed Nuclei (%)” value [6]?
Answer: 8% and 6%

Question: What about the “Population Tubulin-Different-Phenotype (%)” value [6] of the same compound?
Answer: 15% and 16%

Question: What about the “Total Cell Count” value [6] of the same compound?
Answer: 755 and 652

Question: Which results are given for CCCC(CCC)C(=O)O [VALPROIC ACID]?
Answer: Population Apoptotic (%) [1]: 39% and 28%; Population Fragmented Nuclei (%) [1]: 6% and 5%; Population Healthy Nuclei (%) [1]: 81% and 79%; Population Hoechst High Intensity Objects (%) [1]: 6% and 5%; Population Membrane Permeable-Phenotype (%) [1]: 0%; Population Mitochondria Different-Phenotype (%) [1]: 29% and 46%; Population Mitotic Cells (%) [1]: 60% and 71%; Population Normal (%) [1]: 93% and 94%; Population Pyknosed Nuclei (%) [1]: 12% and 15%; Population Tubulin-Different-Phenotype (%) [1]: 20% and 16%; Total Cell Count [1]: 513 and 367; Population Apoptotic (%) [2]: 34% and 44%; Population Fragmented Nuclei (%) [2]: 6% and 7%; Population Healthy Nuclei (%) [2]: 82% and 81%; Population Hoechst High Intensity Objects (%) [2]: 6%; Population Membrane Permeable-Phenotype (%) [2]: 0%; Population Mitochondria Different-Phenotype (%) [2]: 40% and 49%; Population Mitotic Cells (%) [2]: 66% and 55%; Population Normal (%) [2]: 93%; Population Pyknosed Nuclei (%) [2]: 11%; Population Tubulin-Different-Phenotype (%) [2]: 26% and 20%; Total Cell Count [2]: 455 and 446; Population Apoptotic (%) [3]: 28% and 45%; Population Fragmented Nuclei (%) [3]: 8% and 6%; Population Healthy Nuclei (%) [3]: 78% and 83%; Population Hoechst High Intensity Objects (%) [3]: 4%; Population Membrane Permeable-Phenotype (%) [3]: 1% and 0%; Population Mitochondria Different-Phenotype (%) [3]: 22% and 26%; Population Mitotic Cells (%) [3]: 71% and 54%; Population Normal (%) [3]: 95%; Population Pyknosed Nuclei (%) [3]: 12% and 9%; Population Tubulin-Different-Phenotype (%) [3]: 16% and 10%; Total Cell Count [3]: 663 and 469; Population Apoptotic (%) [4]: 28% and 23%; Population Fragmented Nuclei (%) [4]: 9% and 8%; Population Healthy Nuclei (%) [4]: 81% and 86%; Population Hoechst High Intensity Objects (%) [4]: 4% and 3%; Population Membrane Permeable-Phenotype (%) [4]: 0%; Population Mitochondria Different-Phenotype (%) [4]: 16% and 30%; Population Mitotic Cells (%) [4]: 71% and 76%; Population Normal (%) [4]: 95% and 96%; Population Pyknosed Nuclei (%) [4]: 9% and 5%; Population Tubulin-Different-Phenotype (%) [4]: 15% and 11%; Total Cell Count [4]: 649 and 593; Population Apoptotic (%) [5]: 19% and 36%; Population Fragmented Nuclei (%) [5]: 14% and 10%; Population Healthy Nuclei (%) [5]: 78% and 81%; Population Hoechst High Intensity Objects (%) [5]: 2% and 3%; Population Membrane Permeable-Phenotype (%) [5]: 3% and 1%; Population Mitochondria Different-Phenotype (%) [5]: 11% and 17%; Population Mitotic Cells (%) [5]: 80% and 63%; Population Normal (%) [5]: 97% and 96%; Population Pyknosed Nuclei (%) [5]: 6% and 8%; Population Tubulin-Different-Phenotype (%) [5]: 9% and 10%; Total Cell Count [5]: 1112 and 700; Population Apoptotic (%) [6]: 21% and 27%; Population Fragmented Nuclei (%) [6]: 15% and 13%; Population Healthy Nuclei (%) [6]: 79% and 82%; Population Hoechst High Intensity Objects (%) [6]: 3% and 1%; Population Membrane Permeable-Phenotype (%) [6]: 1% and 2%; Population Mitochondria Different-Phenotype (%) [6]: 11% and 12%; Population Mitotic Cells (%) [6]: 78% and 72%; Population Normal (%) [6]: 96% and 98%; Population Pyknosed Nuclei (%) [6]: 5% and 4%; Population Tubulin-Different-Phenotype (%) [6]: 9% and 6%; Total Cell Count [6]: 1088 and 947
